The source made the active and inactive calls. No cut-off for these calls is given here.
Tests used:
HT-29 [1] = experiment: Cytotoxicity against human HT-29 cells after 72 hrs by Alamar blue assay; type: functional, cell-based; settings: HT-29, 72 h
Procedure, shortened: (§1)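 Cells exposed to compound for 72 h, then Alamar blue added with a further 10−12 h at 37 °C and a spectrophotometric read. IC50 from six or seven concentrations by median-effect analysis; mean ± STDEV, n = 3. CL141T is a line derived from a patient lung tumor passaged as a SCID mouse xenograft.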

[2] = Cell cycle arrest in human CL141T cells assessed as accumulation at G1 phase at 1 x IC50 to 2 x IC50 after 24 hrs by propidium iodide staining-based FACS flow cytometric analysis; type: functional
Procedure, shortened: (§2)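 CL141T cells treated at 0.5-, 1- and 2-fold IC50 for 24, 48 and 72 h. Cells fixed in ice-cold 70% EtOH, then stained with 4 μg/mL propidium iodide in PBS with 1% Triton X-100 and 0.1 mg/mL RNase A. Phase distribution from flow cytometry DNA histograms; sub-G1 fraction scored as well.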

MX1 = experiment: Cytotoxicity against human MX1 cells after 72 hrs by SRB assay; type: functional, cell-based; settings: MX1, 72 h
A549 [3] = experiment: Antitumor activity against human A549 cells xenografted in nude mouse assessed as tumor growth inhibition at 25 mg/kg, iv qd administered 4 days measured on day 20 relative to vehicle-treated control; type: functional; settings: read-out: TGI
[4] = Cell cycle arrest in human CL141T cells assessed as accumulation at S phase at 0.5 x IC50 after 24 hrs by propidium iodide staining-based FACS flow cytometric analysis; type: functional; procedure, shortened: as §2
HT-29 [5] = experiment: Antitumor activity against human HT-29 cells xenografted in nude mouse assessed as tumor growth inhibition at 25 mg/kg, iv qd administered 4 days measured on day 20; type: functional, organism-based; set-up: dose 25 mg/kg
A549 [6] = experiment: Cytotoxicity against human A549 cells after 72 hrs by Alamar blue assay; type: functional, cell-based; settings: A549, 72 h; procedure, shortened: as §1
Mus musculus = experiment: Toxicity in nude mouse xenografted with human A549 cells assessed as body weight loss at 25 mg/kg, iv qd administered 4 days measured for 20 days; type: organism-based; set-up: dose 25 mg/kg, route intravenous; settings: in vivo, 480 h
[7] = Cell cycle arrest in human CL141T cells assessed as accumulation at G2/M phase at 0.5 x IC50 to 1 x IC50 after 48 to 72 hrs by propidium iodide staining-based FACS flow cytometric analysis; type: functional; procedure, shortened: as §2
KB = experiment: Cytotoxicity against human KB cells after 72 hrs by Alamar blue assay
[8] = Resistance factor, ratio of IC50 for human KB-VIN10 cells to IC50 for human KB cells; type: functional
NCI-H460 [9] = experiment: Induction of apoptosis in human H460 cells assessed as increase in cleaved caspase 7 expression at IC50 after 24 to 72 hrs by Western blotting analysis; type: functional, cell-based
Procedure, shortened: (§3)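 H460 cells treated at IC50 for 24 and 72 h. Lysate proteins separated by SDS-PAGE and blotted to nitrocellulose, blocked in 5% milk/PBST. Primary antibodies to caspase-3, caspase-7, PARP (full-length and cleaved) and β-actin applied for 1 h at room temperature or overnight at 4 °C; HRP secondary with ECL detection.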

[10] = target: DNA topoisomerase 2-alpha (Homo sapiens) (UniProt P11388); experiment: Inhibition of DNA topoisomerase 2 (unknown origin)-mediated relaxation of supercoiled pHOT DNA after 30 to 45 mins by agarose gel electrophoresis
Procedure, shortened: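 Supercoiled pHOT DNA (125 ng) with compound in buffer stated as 0.5 M Tris-HCl pH 8.0, 1.5 M NaCl, 100 mM MgCl2, 5 mM DTT, 300 μg/mL BSA, 20 mM ATP, at 37 °C. Methods state 6 units topo II, figure legend 5 units; 30−45 min, SDS stop. Products run on 1% agarose and stained with ethidium bromide.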

NCI-H460 [11] = experiment: Induction of apoptosis in human H460 cells assessed as increase in apoptotic cells at IC50 after 24 hrs by annexin V-FITC/propidium iodide staining-based FACS flow cytometric analysis (reference value: 4.1%); type: functional
[12] = Cytotoxicity against human CL141T cells after 72 hrs by Alamar blue assay; type: functional, cell-based; procedure, shortened: as §1
NCI-H460 [13] = experiment: Induction of apoptosis in human H460 cells assessed as increase in cleaved PARP expression at IC50 after 24 to 72 hrs by Western blotting analysis; type: functional, cell-based; procedure, shortened: as §3
NCI-H460 [14] = experiment: Induction of apoptosis in human H460 cells assessed as increase in apoptotic cells at IC50 after 72 hrs by annexin V-FITC/propidium iodide staining-based FACS flow cytometric analysis (reference value: 9.29%); type: functional
[15] = Cytotoxicity against human H460 cells after 72 hrs by Alamar blue assay; type: functional, cell-based; settings: NCI-H460, 72 h; procedure, shortened: as §1
[16] = Cytotoxicity against human KB-VIN10 cells after 72 hrs by Alamar blue assay; settings: KB-VIN10, 72 h
CCRF-CEM = experiment: Cytotoxicity against human CCRF-CEM cells after 72 hrs by XTT assay; type: functional, cell-based
Procedure, shortened: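 CCRF-CEM T-ALL cells incubated with compound for 72 h. XTT with phenazine methosulfate then added for 6 h at 37 °C, absorbance read at 450 and 630 nm. IC50 from six or seven concentrations by median-effect analysis; mean ± STDEV, n = 3.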

[17] = Cytotoxicity against human MES-SA/Dx5 cells after 72 hrs by Presto Blue assay; type: functional, cell-based; settings: MES-SA/Dx5, 72 h
Procedure, shortened: (§4)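 MES-SA and doxorubicin-resistant MES-SA/dx5 cells exposed for 72 h, then PrestoBlue added for 3 h at 37 °C, absorbance read at 570 and 600 nm. IC50 by median-effect analysis of six or seven concentrations; mean ± STDEV of three to six independent experiments.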

[18] = Cytotoxicity against human MES-SA cells after 72 hrs by Presto Blue assay; type: functional, cell-based; procedure, shortened: as §4

Sequence of DNA topoisomerase 2-alpha (Homo sapiens) (P11388 whole entry): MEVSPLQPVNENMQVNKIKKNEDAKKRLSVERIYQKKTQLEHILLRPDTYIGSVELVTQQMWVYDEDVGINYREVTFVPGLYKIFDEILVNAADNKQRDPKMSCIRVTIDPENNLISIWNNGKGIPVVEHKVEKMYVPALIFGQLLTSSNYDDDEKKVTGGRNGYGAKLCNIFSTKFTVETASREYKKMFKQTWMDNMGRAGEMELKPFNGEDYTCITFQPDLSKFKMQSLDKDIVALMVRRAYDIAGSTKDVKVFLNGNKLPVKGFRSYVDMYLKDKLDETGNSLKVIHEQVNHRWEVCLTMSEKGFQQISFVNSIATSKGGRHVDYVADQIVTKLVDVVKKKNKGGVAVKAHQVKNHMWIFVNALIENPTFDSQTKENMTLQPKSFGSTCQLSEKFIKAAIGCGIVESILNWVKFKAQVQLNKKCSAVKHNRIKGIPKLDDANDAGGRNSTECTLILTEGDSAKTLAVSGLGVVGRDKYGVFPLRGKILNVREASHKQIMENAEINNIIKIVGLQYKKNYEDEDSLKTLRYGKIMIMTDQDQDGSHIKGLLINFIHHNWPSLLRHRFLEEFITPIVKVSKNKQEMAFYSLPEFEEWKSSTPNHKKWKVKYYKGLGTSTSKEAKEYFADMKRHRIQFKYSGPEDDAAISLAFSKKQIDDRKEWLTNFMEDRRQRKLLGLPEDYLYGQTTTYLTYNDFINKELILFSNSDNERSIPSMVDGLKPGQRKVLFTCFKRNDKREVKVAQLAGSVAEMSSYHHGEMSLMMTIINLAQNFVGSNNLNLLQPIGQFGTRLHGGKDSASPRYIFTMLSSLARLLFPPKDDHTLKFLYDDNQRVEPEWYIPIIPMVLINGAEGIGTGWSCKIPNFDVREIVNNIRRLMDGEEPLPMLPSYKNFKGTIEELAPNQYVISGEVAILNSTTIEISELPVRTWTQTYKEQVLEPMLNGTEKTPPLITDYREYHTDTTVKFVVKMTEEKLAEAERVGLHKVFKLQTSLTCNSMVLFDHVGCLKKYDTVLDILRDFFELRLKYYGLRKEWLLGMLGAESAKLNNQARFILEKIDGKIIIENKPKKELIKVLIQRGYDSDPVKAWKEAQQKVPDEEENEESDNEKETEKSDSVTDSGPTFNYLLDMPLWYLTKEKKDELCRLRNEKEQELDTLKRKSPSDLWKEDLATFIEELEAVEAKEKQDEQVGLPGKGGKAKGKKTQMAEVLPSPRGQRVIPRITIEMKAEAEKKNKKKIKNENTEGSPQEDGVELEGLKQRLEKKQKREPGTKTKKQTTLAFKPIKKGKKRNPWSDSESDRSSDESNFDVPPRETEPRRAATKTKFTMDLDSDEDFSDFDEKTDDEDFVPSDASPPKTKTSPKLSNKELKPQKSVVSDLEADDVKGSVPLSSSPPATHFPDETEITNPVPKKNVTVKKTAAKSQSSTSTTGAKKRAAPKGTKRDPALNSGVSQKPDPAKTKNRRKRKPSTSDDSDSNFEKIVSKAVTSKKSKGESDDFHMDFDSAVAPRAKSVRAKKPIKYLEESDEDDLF

In the case of `Cc1c(CO)c(CO)c2n1Cc1c(c3ccccc3n1C)C2`, the IC50 (HT-29 [1]) is reported as 3350 nM, the Activity [2] is reported as “Active” and the IC50 (MX1) is reported as 220 nM. The inhibition in vivo at 25 mg/kg (A549 [3]) was 50%, the Activity [4] was “Active” and the TGI (HT-29 [5]) was “Active”. The IC50 (A549 [6]) was 1140 nM, the Activity (Mus musculus) was “Toxic” and the Activity [7] was “Active”. The IC50 (KB) was 2510 nM, the “Ratio IC50” value [8] was 0.52 and the Activity (NCI-H460 [9]) was “Active”. For the same molecule, the inhibition [10] was “Dose-dependent effect”, the Activity (NCI-H460 [11]) was 15.09% and the IC50 [12] was 510 nM. For the same molecule, the Activity (NCI-H460 [13]) was “Active”, the Activity (NCI-H460 [14]) was 61.35% and the IC50 [15] was 380 nM. For the same molecule, the IC50 [16] was 1310 nM, the IC50 (CCRF-CEM) was 40 nM and the IC50 [17] was 120 nM. The IC50 [18] was 240 nM.
